According to ChEMBL document CHEMBL3751829, “Synthesis and biological evaluation of 3-tetrazolo steroidal analogs: Novel class of 5α-reductase inhibitors” (Bioorg Med Chem, 2016):
pIC50: −log10 of the molar value.

Legend:
[1] = Cytotoxicity against human DU145 cells by rapid colorimetric assay; type: functional, cell-based, DU-145; conditions: for IC50: du-145
Summary of the method: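 Antiproliferative test on DU-145 cells using the Mosmann method. Seven concentrations were tested in culture medium.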

Rattus norvegicus [2] = test: Decrease in ventral prostate organ weight in male wistar rat at 5ml/kg, po qd measured on 15th day after 24 hrs of last dose; type: functional, Prostate gland; set-up: scale not given: the % may be the effect or the level left
Rattus norvegicus [3] = test: Effect on organ weight in male wistar rat assessed as seminal vesicles tissue weight per 100g at 5ml/kg, po qd measured on 15th day after 24 hrs of last dose (Rvb=175.439+/-12.833 mg/100g); type: ADME, organism-based; conditions: in vivo
Rattus norvegicus [4] = test: Decrease in epididymis organ weight in male wistar rat at 5ml/kg, po qd measured on 15th day after 24 hrs of last dose; type: functional; set-up: scale not given: the % may be the effect or the level left
Rattus norvegicus [5] = test: Decrease in dorsal prostate organ weight in male wistar rat at 5ml/kg, po qd measured on 15th day after 24 hrs of last dose; type: functional, Prostate gland; set-up: scale not given: the % may be the effect or the level left
Rattus norvegicus [6] = test: Decrease in vas deferens organ weight in male wistar rat at 5ml/kg, po qd measured on 15th day after 24 hrs of last dose; type: functional; set-up: scale not given: the % may be the effect or the level left
[7] = target: T1, 3-oxo-5-alpha-steroid 4-dehydrogenase 1 (Homo sapiens) (UniProt P18405); test: Inhibition of human 5alpha-1 reductase expressed in HEK293 cells assessed as suppression of conversion of [3]androstenedione at 2 uM incubated for 30 mins by radioactivity-based HPLC analysis; type: cell-based
T1 sequence (whole entry): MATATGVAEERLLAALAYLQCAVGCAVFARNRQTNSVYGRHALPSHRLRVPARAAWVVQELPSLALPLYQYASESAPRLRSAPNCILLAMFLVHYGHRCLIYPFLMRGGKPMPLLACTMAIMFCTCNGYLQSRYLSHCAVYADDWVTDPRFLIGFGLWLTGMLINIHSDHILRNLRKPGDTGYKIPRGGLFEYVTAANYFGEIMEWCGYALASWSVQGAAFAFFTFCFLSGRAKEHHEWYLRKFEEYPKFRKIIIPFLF
Summary of the method: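 Lysates of stably transfected HEK293 cells (80% confluent cells sonicated in 300 mM saccharose, 5 mM Tris–HCl, 0.1 mM EDTA). Master mix: Tris buffer, androstenedione (500 nM solution) plus tracer [3H]androstenedione, NADP/glucose/glucose-6-P-dehydrogenase regenerating system; compound added in 2% DMSO. Cell suspension mixed 1:1 with master mix, 37 °C for 30 min. Stopped with ether; steroids extracted, dried, taken up in methanol, radio-HPLC.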

[8] = target: T1, 3-oxo-5-alpha-steroid 4-dehydrogenase 1 (Homo sapiens); test: Inhibition of human 5alpha-1 reductase expressed in HEK293 cells assessed as suppression of conversion of [3]androstenedione at 10 uM incubated for 30 mins by radioactivity-based HPLC analysis; type: cell-based
Summary of the method: (§1)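 Stably transfected HEK293 lines expressing 5AR-1 (HEK-I) or 5AR-2 (HEK-II) were sonicated in saccharose/Tris/EDTA buffer. The suspension was incubated at 37 °C for 30 min with 500 nM androstenedione solution plus [3H]androstenedione and an NADP/glucose/G6PDH regenerating system. Test compounds were added in 2% DMSO. The reaction was stopped with ether; steroids were extracted and analysed by radio-HPLC.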

[9] = target: T2, 3-oxo-5-alpha-steroid 4-dehydrogenase 2 (Homo sapiens) (UniProt P31213); test: Inhibition of human 5alpha-2 reductase expressed in HEK293 cells assessed as suppression of conversion of [3]androstenedione at 2 uM incubated for 30 mins by radioactivity-based HPLC analysis; type: cell-based; summary of the method: as §1
T2 sequence (whole entry): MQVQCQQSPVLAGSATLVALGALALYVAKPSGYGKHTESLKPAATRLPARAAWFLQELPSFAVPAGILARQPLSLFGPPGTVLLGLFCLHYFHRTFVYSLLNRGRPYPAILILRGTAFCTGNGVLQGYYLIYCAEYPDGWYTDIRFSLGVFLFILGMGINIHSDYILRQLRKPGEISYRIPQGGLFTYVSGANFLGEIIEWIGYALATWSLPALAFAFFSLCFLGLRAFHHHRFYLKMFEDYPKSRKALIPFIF

[10] = target: T2, 3-oxo-5-alpha-steroid 4-dehydrogenase 2 (Homo sapiens); test: Inhibition of human 5alpha-2 reductase expressed in HEK293 cells assessed as suppression of conversion of [3]androstenedione at 10 uM incubated for 30 mins by radioactivity-based HPLC analysis; type: cell-based; summary of the method: as §1
Rattus norvegicus [11] = test: Effect on organ weight in male wistar rat assessed as liver tissue weight per 100g at 5ml/kg, po qd measured on 15th day after 24 hrs of last dose (Rvb=2.994+/- 0.254 g/100g); type: ADME, organism-based; conditions: in vivo
[12] = target: T3, 3-oxo-5-alpha-steroid 4-dehydrogenase 2 (Homo sapiens, UniProt P31213); test: Inhibition of human 5alpha-2 reductase expressed in HEK293 cells assessed as suppression of conversion of [3]androstenedione incubated for 30 mins by radioactivity-based HPLC analysis; type: cell-based; summary of the method: as §1
T3 sequence (P31213 whole entry): T2 sequence (whole entry)

Rattus norvegicus [13] = test: Effect on organ weight in male wistar rat assessed as vas deferens tissue weight per 100g at 5ml/kg, po qd measured on 15th day after 24 hrs of last dose (Rvb=67.613+/-3.248 mg/100g); type: functional
Rattus norvegicus [14] = test: Effect on organ weight in male wistar rat assessed as adrenal tissue weight per 100g at 5ml/kg, po qd measured on 15th day after 24 hrs of last dose (Rvb=14.762 +/-0.600 mg/100g); type: ADME, organism-based; conditions: in vivo
Rattus norvegicus [15] = test: Increase in body weight gain in male wistar rat at 5ml/kg, po qd measured on 15th day after 24 hrs of last dose (Rvb=9.412+/-1.632g%); type: ADME, organism-based; conditions: in vivo
Rattus norvegicus [16] = test: Toxicity in male wistar rat assessed induction of mortality at 5ml/kg, po qd measured on 15th day after 24 hrs of last dose; type: organism-based; conditions: in vivo
Summary of the method: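 Mature male Wistar rats, groups of 5, standard diet. Compounds suspended in 0.50% CMC sodium given orally at 5 ml/kg once daily for 14 days; controls received vehicle only. Animals weighed and killed under ether on day 15, 24 h after last dose.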

Rattus norvegicus [17] = test: Effect on organ weight in male wistar rat assessed as ventral prostate tissue weight per 100g at 5ml/kg, po qd measured on 15th day after 24 hrs of last dose (Rvb=59.494+/- 4.733 mg/100g); type: functional, Prostate gland
Rattus norvegicus [18] = test: Effect on organ weight in male wistar rat assessed as epididymis tissue weight per 100g at 5ml/kg, po qd measured on 15th day after 24 hrs of last dose (Rvb=187.356+/- 5.961 mg/100g); type: functional
Rattus norvegicus [19] = test: Effect on organ weight in male wistar rat assessed testis tissue weight per 100g at 5ml/kg, po qd measured on 15th day after 24 hrs of last dose (Rvb=1054.099+/- 55.648 mg/100g); type: ADME, organism-based; conditions: in vivo
Rattus norvegicus [20] = test: Effect on organ weight in male wistar rat assessed as dorsal prostate tissue weight per 100g at 5ml/kg, po qd measured on 15th day after 24 hrs of last dose (Rvb=50.325+/-7.519 mg/100g); type: functional, Prostate gland

Row | Compound | IC50 [1] | Activity (Rattus norvegicus [2]) | Activity (Rattus norvegicus [3]) | Activity (Rattus norvegicus [4]) | Activity (Rattus norvegicus [5]) | Activity (Rattus norvegicus [6]) | inhibition [8] | inhibition [9] | inhibition [10] | Activity (Rattus norvegicus [11]) | pIC50 [12] | Activity (Rattus norvegicus [13]) | Activity (Rattus norvegicus [14]) | Activity (Rattus norvegicus [15]) | Activity (Rattus norvegicus [16]) | Activity (Rattus norvegicus [17]) | Activity (Rattus norvegicus [18]) | Activity (Rattus norvegicus [19]) | Activity (Rattus norvegicus [20]) | also measured
1 | C[C@]12CCC(c3nnn[nH]3)=CC1=CC[C@@H]1[C@@H]2CC[C@@]2(C)[C@H]1CCC(=O)N2Cc1ccccc1 | ND(Unstable) | – | – | – | – | – | – | – | – | – | – | – | – | – | – | – | – | – | – | –
2 | C[C@]12CCC(c3nnn[nH]3)=CC1=CC[C@@H]1[C@@H]2CC[C@]2(C)C(=O)CC[C@@H]12 | Not Active | 35.2% | 95.251 mg | 36.25% | 15.25% | 59.11% | 81.1% | 100% | 100% | 3.257 g | 7.08 | 27.646 mg | 17.986 mg | 18.382 g% | Non-toxic | 38.551 mg | 119.445 mg | 1090.046 mg | 42.651 mg | inhibition [7]: 38.7%
3 | C[C@]12CCC(c3nnn[nH]3)=CC1=CC[C@@H]1[C@@H]2CC[C@]2(C)NC(=O)CC[C@@H]12 | Not Active | 24.79% | 183.148 mg | 11.09% | 37.31% | 37.09% | 9.6% | 90.6% | 100% | 3.215 g | 6.66 | 42.532 mg | 16.421 mg | 15.498 g% | Non-toxic | 44.744 mg | 166.584 mg | 1152.287 mg | 31.548 mg | –
4 | C[C@]12C=CC(=O)N[C@@H]1CC[C@@H]1[C@@H]2CC[C@]2(C)[C@@H](C(=O)Nc3cc(C(F)(F)F)ccc3C(F)(F)F)CC[C@@H]12 [DUTASTERIDE] | – | – | 118.275 mg | – | – | – | – | – | – | 3.209 g | – | 52.802 mg | 14.208 mg | 11.914 g% | – | 35.858 mg | 155.415 mg | 1067.385 mg | 29.211 mg | –
5 | CC(C)(C)NC(=O)[C@H]1CC[C@H]2[C@@H]3CC[C@H]4NC(=O)C=C[C@]4(C)[C@H]3CC[C@]12C [FINASTERIDE] | – | 44.76% | 105.51 mg | 14.4% | 45.32% | 14.45% | – | – | – | 3.5097 g | 7.40 | 57.843 mg | 16.575 mg | 8.032 g% | – | 32.866 mg | 160.371 mg | 1058.022 mg | 27.519 mg | pIC50 ([1]; Homo sapiens, DU-145, read-out: IC50): 3.26
6 | C[C@]12CC[C@H]3[C@@H](CCC4=CC(=O)CC[C@@]43C)[C@@H]1CC[C@@H]2O [TESTOSTERONE] | – | – | 167.305 mg | – | – | – | – | – | – | 3.292 g | – | 55.097 mg | 13.969 mg | 3.767 g% | – | 70.923 mg | 171.193 mg | 1108.457 mg | 45.124 mg | –
